Assay results taken from ChEMBL document CHEMBL4400583, “Camporidines A and B: Antimetastatic and Anti-inflammatory Polyketide Alkaloids from a Gut Bacterium of Camponotus kiusiuensis” (J Nat Prod, 2019).
Converted amounts (≈) assume the structure as drawn. The source made the active and inactive calls. The rule behind the calls is not given here.

Columns and labels:
RAW264.7 [1] = experiment: Antiinflammatory activity in mouse RAW264.7 cells assessed as inhibition of LPS-induced nitric oxide production preincubated for 1 hr followed by LPS addition and measured on next day by Griess reagent based assay; type: functional, cell-based
Procedure, shortened: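 Mouse macrophages treated with compound, then stimulated with LPS to induce nitric oxide production (iNOS assay). NO suppression was read against LPS-only cells and expressed as IC50. 2-Amino-5,6-dihydro-6-methyl-4H-1,3-thiazine (AMT) was the positive control.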

MDA-MB-231 [2] = experiment: Antiproliferative activity against human MDA-MB-231 cells after 72 hrs by SRB assay; type: functional, cell-based
SK-HEP1 = experiment: Antiproliferative activity against human SKHEP1 cells after 72 hrs by SRB assay; type: functional, cell-based
MCF-10A = experiment: Antiproliferative activity against human MCF10A cells after 72 hrs by SRB assay; type: cell-based
MDA-MB-231 [3] = experiment: Antiinvasive activity against human MDA-MB-231 cells at 20 uM after 48 hrs by crystal violet staining based microscopic method relative to control; type: functional
Procedure, shortened: (§1)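 Cell invasion assay with MDA-MB-231 human breast cancer cells exposed to 20 or 40 μM compound, sunitinib as positive control. Invasion decrease is relative to untreated control, given as mean ± SD of n = 3, with significance versus control.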

Staphylococcus aureus = experiment: Antibacterial activity against Staphylococcus aureus; type: functional
MDA-MB-231 [4] = experiment: Antiinvasive activity against human MDA-MB-231 cells at 40 uM after 48 hrs by crystal violet staining based microscopic method relative to control; type: functional; procedure, shortened: as §1
Salmonella enterica = experiment: Antibacterial activity against Salmonella enterica; type: functional
A549 = experiment: Antiproliferative activity against human A549 cells after 72 hrs by SRB assay; type: functional, cell-based
Escherichia coli = experiment: Antibacterial activity against Escherichia coli; type: functional
Klebsiella pneumoniae = experiment: Antibacterial activity against Klebsiella pneumoniae; type: functional
Candida albicans = experiment: Antifungal activity against Candida albicans; type: functional
Trichophyton rubrum = experiment: Antifungal activity against Trichophyton rubrum; type: functional
RAW264.7 [5] = experiment: Cytotoxicity against LPS-induced mouse RAW264.7 cells assessed as reduction in cell viability up to 80 uM by MTT assay; type: cell-based
Procedure, shortened: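 Viability of mouse macrophages after co-exposure to LPS and compound, measured by MTT assay. This was run alongside the LPS-induced NO suppression assay to check for cytotoxicity.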

Homo sapiens = species: Homo sapiens; experiment: Antiproliferative activity against human SNU538 cells after 72 hrs by SRB assay; type: functional, cell-based
MDA-MB-231 [6] = experiment: Antimigratory activity against human MDA-MB-231 cells at 20 uM after 48 hrs by wound healing assay relative to control; type: functional
Procedure, shortened: (§2)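 Wound healing (scratch) assay on MDA-MB-231 human breast cancer cells, compound at 20 and 40 μM, sunitinib as positive control. Migration was expressed relative to untreated control as mean ± SD (n = 3), with significance versus control.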

Aspergillus fumigatus = experiment: Antifungal activity against Aspergillus fumigatus; type: functional
[7] = tested on: Trichophyton mentagrophytes; experiment: Antifungal activity against Trichophyton mentagrophytes; type: functional
MDA-MB-231 [8] = experiment: Antimigratory activity against human MDA-MB-231 cells at 40 uM after 48 hrs by wound healing assay relative to control; type: functional; procedure, shortened: as §2
Enterococcus faecalis = experiment: Antibacterial activity against Enterococcus faecalis; type: functional
HCT-116 = experiment: Antiproliferative activity against human HCT116 cells after 72 hrs by SRB assay; type: functional, cell-based
Enterococcus faecium = experiment: Antibacterial activity against Enterococcus faecium; type: functional
MDA-MB-231 [9] = experiment: Antimigratory activity against human MDA-MB-231 cells after 48 hrs by wound healing assay; type: functional, cell-based; procedure, shortened: as §2

IC50 (RAW264.7 [1])	MIC (Staphylococcus aureus)	MIC (Salmonella enterica)	MIC (Escherichia coli)	MIC (Klebsiella pneumoniae)	MIC (Candida albicans)	MIC (Trichophyton rubrum)	MIC (Aspergillus fumigatus)	MIC [7]	MIC (Enterococcus faecalis)	Structure (SMILES)	Activity (MDA-MB-231 [2])	Activity (SK-HEP1)	Activity (MCF-10A)	Activity (MDA-MB-231 [3])	Activity (MDA-MB-231 [4])	Activity (A549)	Activity (RAW264.7 [5])	Activity (Homo sapiens)	Activity (MDA-MB-231 [6])	Activity (MDA-MB-231 [8])	further results
83 µM	64 µM (≈ 20.4 µg/mL)	64 µM (≈ 20.4 µg/mL)	64 µM (≈ 20.4 µg/mL)	64 µM (≈ 20.4 µg/mL)	> 128 µM	> 128 µM	> 128 µM	> 128 µM	64 µM (≈ 20.4 µg/mL)	CCCCCC[C@H]1CN(O)[C@H]2C=C/C(=C\C=C\C(=O)O)[C@]23O[C@H]13	inactive	inactive	Non-Toxic	inactive	inactive	inactive	Non-Toxic	inactive	inactive	inactive	Activity (HCT-116): inactive; MIC (Enterococcus faecium): 64 µM (≈ 20.4 µg/mL)
16.9 µM	64 µM (≈ 19.4 µg/mL)	64 µM (≈ 19.4 µg/mL)	64 µM (≈ 19.4 µg/mL)	64 µM (≈ 19.4 µg/mL)	> 128 µM	> 128 µM	> 128 µM	> 128 µM	64 µM (≈ 19.4 µg/mL)	CCCCCC[C@H]1CN[C@H]2C=C/C(=C\C=C\C(=O)O)[C@]23O[C@H]13	inactive	inactive	Non-Toxic	20%	36%	inactive	Non-Toxic	inactive	50%	73%	Activity (MDA-MB-231 [9]): Dose-dependent effect; Activity (HCT-116): inactive; MIC (Enterococcus faecium): 64 µM (≈ 19.4 µg/mL)
